Assay results reported in the RNAGym collection of RNA variant scans (doi:10.1126/science.aae0568).
Variants at the floor of the assay were thinned out.

B1: tRNA (parent)
chain: GUUCCGUUGGCGUAAUGGUAACGCGUCUCCCUCCUAAGGAGAAGACUGCGGGUUCGAGUCCCGUACGGAACG

Variants of: B1
Assay: yeast fitness relative to wild type (ratio to wild type); higher = fitter; tRNA-Arg(CCU), competitive growth, 37 C, YPD
Method in brief: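 The tRNA-Arg(CCU) gene variants were made by chemical synthesis with a 3% per-site mutation rate at 69 sites and inserted at the native genomic locus of Saccharomyces cerevisiae. After pooling, the strains were competed in YPD at 37°C for 24 hours in six parallel replicates. Gene amplicons from the start population and each end population were read by 100-nucleotide paired-end sequencing, and Darwinian fitness relative to wild type was taken from genotype frequency changes. Genotypes needed ≥ 100 starting reads, and estimates < 0.5 were set to 0.5.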

Variant	yeast fitness
GUUCCGUUGGCGUAAUGGUCACGCGUCUCCCUCCUGAGGAGAAGUCUGCGGGUUCGAGUCCCGUGCGGAACG [A20C A36G A45U A65G]	0.614
GUUCCGUUGGCGUAAUGGUAAAGCGACUGCCUCCUAAGGAGAAGACUGCCGGUUCGAGUCCCGUACGGAACG [C22A U26A C29G G50C]	≤ 0.5
GUUCCGUUGGCGUAAUGGUAACGCGUCAGCCUCCUAAGGAGAAGACUGCGAGUUCAAGUCCCGUACGGCACG [U28A C29G G51A G56A A69C]	≤ 0.5
GUUCCGAUGGCGUAAUGGUACCGCGUCUUCCUCCUAGGGAGAAGACUGCGGGUUUGAGUCCCGUACGGAACG [U7A A21C C29U A37G C55U]	0.568
GUUCCGUUGGCGUAAUGGUAACGCGUCCCCCUCCUAAGGAGAAGUCUGCGGGUUCGAGUCCCGUACGGAUCG [U28C A45U A70U]	0.773
GUUCCGUUGGCGUAGUGGUAACGCGUCUCGCUCCUAAGGAGAAGACUGCGGGUUCGAGUCCCGUACGGAACG [A15G C30G]	0.631
GUUCCGUUGGUGUAAUGGGAACGCGUCUCCCUCCGAAGGAGAAGACUGCGGGUUCGAGUCCCGUACGGAACG [C11U U19G U35G]	≤ 0.5
GUUCCGCUGGCGUAAUGGUAACGCGUCUCCCUCCUAGGGAGCAGACUGGGGGUUCGAGUCUCGUACGGAACG [U7C A37G A42C C49G C61U]	0.504
GUUCCGUUGGCGCAAUGGUAACGCGUCUCCCUCCUAAGAAGAAGACUGCGGGUUCGAGUCCCGUACGGAACG [U13C G39A]	0.982
GUUCCCUUGGCGUAAUAGUAACGCGUCUCCCUCCUUAGGAGAAGACUGCGGGUUCGACUCCCGUACGGAACG [G6C G17A A36U G58C]	≤ 0.5
GUUCCGUUGGCGUAAUGGUAACGGGUCCGCCUCCUAAGGAGAAGACUGCGGGUUCGAGUCCCGUACGGAACG [C24G U28C C29G]	≤ 0.5
GUUCCGUCGGCGUAAUGGAAACGCGUCUCCCUCCUAAGGAGAAGACUGCGGGUUCGAGUCCCGUACGGAACG [U8C U19A]	0.923
GUUCCGUUGGCGUAAUGGUAACGCGUCUCCCUCCUAAGGAGAAGACUGUGGGUUUGAAUCCCGUACGGAACG [C49U C55U G58A]	≤ 0.5
GUUCCGUUGGCGUAAUGGUAACGCGUCUCCUUCCCAAGGAGAAGACUGCGGGUUCGAGUCCCGUACGGAACG [C31U U35C]	0.851
GUUCCGUUGGUGUCAUAGUAACACGUCUGCCUCCUAAGGAGCAGACUGCGGGUUCAAGUCCUGUACGGAACG [C11U A14C G17A G23A C29G A42C G56A C62U]	≤ 0.5
GUUCCGUUGGCGUAAUGGUAACGCGUCUCCCUCCUACGGUGAAGACUGCGGCUUCGAGUCCCGUACGGGACG [A37C A40U G52C A69G]	≤ 0.5
GUUCCGUUGGCGUAAUGGUAACGCUUCUCCCUCCUUAGGAGAAGACUGCGGGUUCCAGUCCCGCCCGGAACG [G25U A36U G56C U64C A65C]	≤ 0.5
GUUCCGUUGGCGUAAUGGUAAGGCGUCUGCCUCCUCAGCAGAAGAGUGCGGAUUCGAGUCCCGUACGGAACG [C22G C29G A36C G39C C46G G52A]	≤ 0.5
GUUCGGUUGGCGUAAUGGUAACGCGUUUCCAUCCCAAGGAGAAGACUGCGGGUUGGAGUCCCGUAUGGACCG [C5G C27U C31A U35C C55G C66U A70C]	≤ 0.5

Variant	yeast fitness
GUUCCGUUGGCGUACUGGUAACGCGUCUCCCUCCUAAGGAGAAGAUUGCGGGUUCGAGUCUCGUACAGAACG [A15C C46U C61U G67A]	≤ 0.5
GUUCCGAUGGCGUAAUGGUAACACGUCUACCUCCUAAGGAGAAGACUGCGGGUUCGAGUCUCGUACGGAACG [U7A G23A C29A C61U]	0.573
GUUCCGUUGGCGUAAUGGUAACGCGUCUUCCUCCUAAAGAGAAGACUCCGGGUUCGAGUCCCGUAUGGAACG [C29U G38A G48C C66U]	≤ 0.5
GUUUCGUUGGCGUAUUGGUAACGCGUCUCCCUCCUAAGGAGAAGACUGCGGGUUCGAGUCCCGCGCGGAACG [C4U A15U U64C A65G]	≤ 0.5
GUUCCGUUGGCGUAAUGGUAACGCGUCUCCCUCCUGAGGAGACGGCUGCGGGUUCGAGUCCCGUACGGAACG [A36G A43C A45G]	0.906
GUUCGGUUGGCGUAAUGGUAACGCGUCUCCCUCCUAAGGAGAAGAAUGCGGGUUCGAGUCCCGUACGGAACG [C5G C46A]	0.917
GUGCCGUUGGCGUAAUGGUAACGCGUCUCCGUCCUAAGGAGACGACUGCGGAUUCGAGUCCCGUACGGAACG [U3G C31G A43C G52A]	0.595
GUUCCGUUGGCGUAAUGGUAACGCGUCUCCCUCCUAAGGAGUACUCUGGGGGUUCGAGUCCCGUACGGAACG [A42U G44C A45U C49G]	≤ 0.5
GUUCCGUUGGCGUAAUGGUAACGCGUCUCCCUCCUAAGGAGAAGACUGCGGGUUCGAGUACCGUACGGAUCG [C60A A70U]	0.68
GUUCCGGUGGGGUAAUGGUAACGCGUCUCCCUCUUAAGGAAAAGACUGCGGGUUCGAGUCCCGUACGGAUCG [U7G C11G C34U G41A A70U]	≤ 0.5
GUUCCGUUGGCGUAAUGGUAACGCGUCUGCCUCCUAAGGAGCAGACUGCGGGUUCGAGUCCCGUACGGAACG [C29G A42C]	0.685
GUUCCGGUGGCGUAAUGGUAACGCGUGGCCCUCCUAAGGAGAAGACUGCGGGUUCGAGUCCCGUACGAAACG [U7G C27G U28G G68A]	≤ 0.5
GUUCCGUUGGCGUACUGGUAACGCGUCUCCCUCCUAAGGAGAAGACUGAGGGUUCGAGUCCCGUACGCAACG [A15C C49A G68C]	≤ 0.5
GUUCCGUUGGCGUGAUGGUAACGCGUCUCCCUCCUAAGGAGAAGACUGCGGGUUCGAGUCCCGUACGUAACG [A14G G68U]	0.826
GUUCCGUUGGCGUAAUGGUAAUGCGUCUCCCCCCUAAGGAGAAGAGUGCGGGGUCGAGUCCCGUACGCAACG [C22U U32C C46G U53G G68C]	0.544
GUUCUGUUGGCGUAAUGGUCACGCGUCUCCCUCCUAAGGAGAAGACUGCGGGUUCGAGUCCCGUACGGAACG [C5U A20C]	1.1
GUUCCGUUGGCGUAAUGGUAACGCGUCUCCCUCCUAAGGGGAAGACUGCGGGAUGGAGUCCCGUACGGAACG [A40G U53A C55G]	≤ 0.5
GUUCAGUUGGCAUAAUGGUAACGCGUCUCCCUCCUAAGGAGAAGACUGCCGGUUCGAGUCCCGUACGGAACG [C5A G12A G50C]	≤ 0.5
GUUCCGUAGGCGUCAUGGUAACGCGUCUCCAUCCUAAGGACAAGACUGAGGGUUCAAGUCCCGUACCGAACG [U8A A14C C31A G41C C49A G56A G67C]	≤ 0.5
